Key:
[1] = system: Human immunodeficiency virus 1; assay: Antiviral activity against HIV1 NL4.3 expressing reverse transcriptase K103N mutant infected in human TZM-bl cells incubated for 30 mins prior to infection measured after 48 hrs by luciferase assay; assay type: functional, organism-based; conditions: Human immunodeficiency virus 1, NL4.3, TZM-bl
In short: (§1)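 TZM-bl cells (10,000/well at 10⁵ cells/mL, medium with 30 μg/mL DEAE dextran) preincubated 30 min at 37 °C, 5% CO₂ with serial compound dilutions. Then 200 TCID₅₀ mutant HIV-1 added per well. After 48 h, luciferase read. Triplicate wells, at least two independent experiments. % inhibition versus untreated controls fitted by nonlinear regression to give EC₅₀.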

[2] = system: Human immunodeficiency virus 1; assay: Antiviral activity against HIV1 NL4.3 infected in human TZM-bl cells incubated for 30 mins prior to infection measured after 48 hrs by luciferase assay; assay type: functional, organism-based; conditions: Human immunodeficiency virus 1, NL4.3, TZM-bl
In short: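 TZM-bl cells (10 000/well, 10⁵ cells/mL in medium with 30 μg/mL DEAE dextran) preincubated 30 min at 37 °C, 5% CO₂ with serial compound dilutions; 200 TCID₅₀ HIV-1 WT or mutant virus added, luciferase read after 48 h. Triplicate wells, ≥2 independent experiments; % inhibition vs untreated controls, EC₅₀ by nonlinear regression.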

[3] = system: Human immunodeficiency virus 1; assay: Antiviral activity against HIV1 NL4.3 expressing reverse transcriptase E138K mutant infected in human TZM-bl cells incubated for 30 mins prior to infection measured after 48 hrs by luciferase assay; assay type: functional, organism-based; conditions: Human immunodeficiency virus 1, NL4.3, TZM-bl; in short: as §1
[4] = system: Human immunodeficiency virus 1; assay: Antiviral activity against HIV1 NL4.3 expressing reverse transcriptase K101E mutant infected in human TZM-bl cells incubated for 30 mins prior to infection measured after 48 hrs by luciferase assay; assay type: functional, organism-based; conditions: Human immunodeficiency virus 1, NL4.3, TZM-bl; in short: as §1
[5] = system: Human immunodeficiency virus 1; assay: Antiviral activity against HIV1 NL4.3 expressing reverse transcriptase Y181C mutant infected in human TZM-bl cells incubated for 30 mins prior to infection measured after 48 hrs by luciferase assay; assay type: functional, organism-based; conditions: Human immunodeficiency virus 1, NL4.3, TZM-bl; in short: as §1
[6] = system: Human immunodeficiency virus 1; assay: Antiviral activity against HIV1 NL4.3 expressing reverse transcriptase V106A mutant infected in human TZM-bl cells incubated for 30 mins prior to infection measured after 48 hrs by luciferase assay; assay type: functional, organism-based; conditions: Human immunodeficiency virus 1, NL4.3, TZM-bl; in short: as §1
[7] = Cytotoxicity against human TZM-bl cells assessed as reduction in cell viability after 2 days by WST-1 assay; assay type: cell-based
In short: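 10 000 TZM-bl cells cultured 48 h with serial compound dilutions; WST-1 added and absorbance at 450 nm read after 90 min. Three replicate wells, ≥2 independent experiments; % viability vs untreated controls, CC₅₀ by nonlinear regression.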

[8] = system: Human immunodeficiency virus 1; assay: Antiviral activity against HIV1 NL4.3 expressing reverse transcriptase V90I mutant infected in human TZM-bl cells incubated for 30 mins prior to infection measured after 48 hrs by luciferase assay; assay type: functional, organism-based; conditions: Human immunodeficiency virus 1, NL4.3, TZM-bl; in short: as §1
[9] = system: Human immunodeficiency virus 1; assay: Antiviral activity against HIV1 NL4.3 expressing reverse transcriptase L100I mutant infected in human TZM-bl cells incubated for 30 mins prior to infection measured after 48 hrs by luciferase assay; assay type: functional, organism-based; conditions: Human immunodeficiency virus 1, NL4.3, TZM-bl; in short: as §1
[10] = system: Human immunodeficiency virus 1; assay: Antiviral activity against HIV1 NL4.3 infected in human TZM-bl cells using compound gel formulation incubated for 72 hrs by luciferase based transwell assay; assay type: functional, organism-based; conditions: Human immunodeficiency virus 1, NL4.3, TZM-bl
In short: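 Transwell format, gel reformulated without β-cyclodextrins. TZM-bl cells (4 × 10⁴/apical chamber, 3 μm pore) cultured overnight. 60 TCID₅₀ NL4.3 added apically with gel at 50%, final drug 5000–0.5 nM (tenfold steps); medium in basal compartment. Blank gel used for virus titration. Luciferase read-out; triplicates.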

[11] = molecular target: Human immunodeficiency virus type 1 reverse transcriptase (Human immunodeficiency virus 1, UniProt Q72547); assay: Inhibition of recombinant HIV1 His-tagged p66/p51 reverse transcriptase expressed in Escherichia coli assessed as reduction in [3H]dTTP incorporation using poly(rA)-oligo(dT) (12 to 18 bp) as template/primer incubated for 20 mins by scintillation counting method

SMILES	EC50 [10]	EC50 [1]	EC50 [2]	EC50 [3]	EC50 [4]	EC50 [5]	EC50 [6]	CC50 at 48 h [7]	EC50 [8]	EC50 [9]	IC50 [11]
Cc1c(C(C)c2c(Cl)cccc2Cl)nc(N(C)Cc2ccc(N3CCOCC3)cc2)[nH]c1=O (stereo unspecified)	–	1.5 µM	0.086 µM	0.256 µM	0.942 µM	1.29 µM	0.015 µM	38.4 µM	–	–	–
Cc1c(C(C)c2c(F)cccc2F)nc(N(C)Cc2ccc([N+](=O)[O-])cc2)[nH]c1=O (stereo unspecified)	–	0.518 µM	0.01 µM	0.065 µM	0.134 µM	0.814 µM	–	> 50 µM	0.03 µM	1.5 µM	–
C[C@H](Cn1cnc2c(N)ncnc21)OCP(=O)(O)O [TENOFOVIR ANHYDROUS]	3 µM	–	–	–	–	–	–	–	–	–	–
Cc1c(Cc2c(Cl)cccc2Cl)nc(N(C)Cc2ccc(N3CCN(C(=O)OC(C)(C)C)CC3)cc2)[nH]c1=O	–	–	2.93 µM	–	–	–	–	2.59 µM	–	–	–
Cc1c(C(C)c2c(Cl)cccc2Cl)nc(N(C)Cc2ccc([N+](=O)[O-])cc2)[nH]c1=O (stereo unspecified)	–	–	0.104 µM	–	–	–	–	> 50 µM	–	–	–
COc1ccc(CN(C)c2nc(C(C)c3c(Cl)cccc3Cl)c(C)c(=O)[nH]2)cc1 (stereo unspecified)	–	–	0.012 µM	–	–	0.209 µM	0.01 µM	> 100 µM	–	–	0.017 µM
COc1ccc(CN(C)c2nc(Cc3c(Cl)cccc3Cl)c(C)c(=O)[nH]2)cc1	–	–	0.015 µM	–	–	0.68 µM	0.01 µM	17.9 µM	–	–	0.005 µM
COc1ccc(CN(C)c2nc(C(C)c3c(F)cccc3F)cc(=O)[nH]2)cc1 (stereo unspecified)	–	0.034 µM	0.0026 µM	0.0091 µM	0.017 µM	0.094 µM	0.00087 µM	48.1 µM	–	–	–
Cc1cc(C)c(Nc2ccnc(Nc3ccc(C#N)cc3)n2)c(C)c1 [DAPIVIRINE]	–	–	0.0013 µM	–	–	–	–	3.4 µM	–	–	–
Cc1c(C(C)c2c(Cl)cccc2Cl)nc(N(C)Cc2ccc(N3CCNCC3)cc2)[nH]c1=O (stereo unspecified)	–	–	0.102 µM	–	–	–	–	13.2 µM	–	–	–

Source: ChEMBL document CHEMBL3784955, “Development and in Vitro Evaluation of a Microbicide Gel Formulation for a Novel Non-Nucleoside Reverse Transcriptase Inhibitor Belonging to the N-Dihydroalkyloxybenzyloxopyrimidines (N-DABOs) Family” (J Med Chem, 2016)
